Compound activity from PubChem.
RBBP9 inhibitor – inhibitors of human serine hydrolase RBBP9; O75884; recombinant RBBP9, FP-Rh probe fluorescence polarization; inhibition, % at 7.94 µM; 220,000 compounds, 0.2% hits; AID 1515;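 active = inhibition above the campaign mean of all tested compounds plus 3 SD, cut at about 14% in these data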;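 also: plate controls were DMSO wells with RBBP9 for no effect and wells lacking RBBP9 protein for full effect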
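System: RBBP9 protein / Quantity: 2.5 µM RBBP9 dispensing solution, before mixing / Also added: Serine-hydrolase probe FP-Rh, 375 nM pre-mixing / Dosing: 7.94 µM single dose, 0.794% DMSO / Timing: enzyme-compound preincubation 30 min, then probe labeling 45 min, 25 °C / Signal: FP readout at 525/598 nm / Controls: DMSO-treated enzyme wells and wells lacking RBBP9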
UBC13 inh – human UBC13 polyubiquitination inhibition; 330,000 compounds, 0.47% hits; UBC13 polyubiquitin chain formation, TR-FRET; P61088; AID 485273; inhibition, % at 20 µM; in the data active = inhibition above about 45%, passing the limit was not always enough
Target sequence (P61088 whole entry, looked up): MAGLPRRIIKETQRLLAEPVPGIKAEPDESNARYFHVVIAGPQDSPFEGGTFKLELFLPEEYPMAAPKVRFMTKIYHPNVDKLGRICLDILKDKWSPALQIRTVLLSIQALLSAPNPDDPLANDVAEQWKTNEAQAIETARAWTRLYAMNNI
UBC9 SUMO inh – SUMOylation inhibition | HTRF SUMOylation assay, SAE1/SAE2 + UBC9, in vitro | inhibition, % at 35 µM | 290,000 compounds, 0.36% hits | AID 2006; in the data active = inhibition above about 50%, passing the limit was not always enough
Target sequence (P63279 whole entry, looked up): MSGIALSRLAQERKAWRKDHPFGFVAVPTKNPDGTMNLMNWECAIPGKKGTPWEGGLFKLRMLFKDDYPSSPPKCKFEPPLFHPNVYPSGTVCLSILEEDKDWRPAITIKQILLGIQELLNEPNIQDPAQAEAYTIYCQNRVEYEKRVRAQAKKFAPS
Rin1 Abl inh – blocks binding of human Rin1 to Abl. AID 588664. 360,000 compounds, 0.4% hits. TR-FRET Rin1/Abl binding, biochemical. inhibition, % at 7.35 µM; in the data active = inhibition above about 5%, passing the limit was not always enough
PREPL inh – inhibitors of human prolyl oligopeptidase-like enzyme PREPL. 320,000 compounds, 0.68% hits. AID 2751. recombinant PREPL, fluorescence polarization activity-based probe. inhibition, % at 5.96 µM. Q4J6C6; in the data active = inhibition above about 43%;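 also: 0% = enzyme with DMSO and 100% = wells lacking enzyme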
ALR H2O2 inh – inhibitors of human sulfhydryl oxidase ALR; P55789; purified ALR, DTT oxidation, H2O2 HRP-luminol luminescence; inhibition, % (concentration not given with the values); 290,000 compounds, 3.8% hits; AID 485317;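 active = mean replicate inhibition above about 79%, with every replicate also reaching it, limit read from the data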
Target sequence (P55789 whole entry, looked up): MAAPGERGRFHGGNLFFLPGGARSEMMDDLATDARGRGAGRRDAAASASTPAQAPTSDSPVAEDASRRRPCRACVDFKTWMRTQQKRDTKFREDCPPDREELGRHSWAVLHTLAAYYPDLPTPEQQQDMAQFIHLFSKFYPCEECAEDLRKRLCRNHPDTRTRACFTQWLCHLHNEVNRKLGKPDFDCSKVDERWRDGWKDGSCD
An asterisk follows results filed as active; ? = inconclusive; . = not tested or not shown. Hits are enriched below; roughly 4.3% of the tested compounds scored in any of these assays.

SMILES	RBBP9 inhibitor	UBC13 inh	UBC9 SUMO inh	Rin1 Abl inh	PREPL inh	ALR H2O2 inh
CCOc1ccc(NC(=O)CN(C)C(=O)c2c(-c3ccccc3Cl)noc2C)cc1OCC	.	2	.	6	0	-6
C[n+]1ccc(/C=N/Nc2nc(Cl)c(C#N)c(Cl)c2Cl)cc1	-6	-379	8	1	29	82*
CSc1ncccc1C(=O)N1CCCC(C(=O)c2ccc3ccccc3c2)C1 (stereo unspecified)	-9	6	18	-2	1	-6
C=CCNC(=O)CN1C(=O)CSc2ccc(S(=O)(=O)N3CCOCC3)cc21	.	.	.	-3	.	.
O=C(CSc1nc2ccccc2s1)NCc1ccc2c(c1)OCO2	-7	11	17	-1	-14	98*
C=CCn1c(SCC(=O)Nc2ccc(O)cc2)nc2sc(CC)cc2c1=O	.	10	-22	1	-8	97*
CC(C)(C)OC(=O)N/N=C/c1ccc(N2CCOCC2)s1	0	-6	-7	-5	11	83*
COc1ccc(NC(NC(=O)c2ccc(OC)cc2)C(Cl)(Cl)Cl)cc1 (stereo unspecified)	-2	2	0	3	-3	98*
COc1cc(OC)cc(C(=O)NCC2CCCN(C(=O)c3oc(C)cc3C)C2)c1 (stereo unspecified)	.	4	4	6	4	-1
CCCCn1c(SCC(=O)Nc2cc(C)on2)nc2ccsc2c1=O	-7	6	12	2	12	6
CCN1CCCC1CNC(=O)CCc1nnc(CCC2CCCCC2)o1 (stereo unspecified)	-9	5	4	-1	1	100*
CN(C)c1ccc(NC(=O)Oc2ccccc2)cc1	7	-11	-116	0	21	97*
O=C1NCCCc2c1oc1cc(Br)c(O)c(Br)c21	-10	-2	29	-5	8	99*
O=C(NN=C1CCCC1)c1ccccc1[N+](=O)[O-]	.	-2	-4	-4	13	-9
O=C(NCCc1ccco1)c1cc(COc2cccc(C(F)(F)F)c2)on1	.	-3	-6	6	-14	1
Cc1oc2c(CN3CCCC3)c(O)ccc2c(=O)c1-c1ccc(Br)cc1	-5	16	24	-2	-13	-1
Cc1ccc(C(=O)C2CCN(CC(=O)Nc3ccc(N(C)C)cc3)CC2)cc1	-4	4	-14	-2	15	98*
OCC[C@@H]1C[C@@H](O)[C@H](O)[C@@]2(CCCCO2)O1	.	-7	.	0	3	2
CCN(CC)c1ccc(N=CN2CCOCC2)cc1	.	1	-9	-1	33	98*
CCOCC(=O)Nc1ccc([N+](=O)[O-])cc1C	-3	-6	-10	3	-8	-5
CC1CCCC(C)N1C(=O)COC(=O)c1ccc(S(=O)(=O)N(C)c2ccccc2)cc1 (stereo unspecified)	.	-5	.	2	21	0
Cn1c(CO)cnc1SCC(=O)c1ccc(F)cc1	.	-1	19	1	9	.
CC1(C)Oc2ccc3ccc(=O)oc3c2/C(=C/NNC(N)=S)C1=O	.	15	20	2	3	88*
CCOc1ccc(NC(=O)C(C)NC(=O)c2ccccc2Cl)cc1S(=O)(=O)N1CCCC1 (stereo unspecified)	.	2	.	1	-2	-7
OCCCNc1nc(-c2ccc(Cl)cc2)nc2ccccc12	.	4	0	-1	10	98*
SMILES	RBBP9 inhibitor	UBC13 inh	UBC9 SUMO inh	Rin1 Abl inh	PREPL inh	ALR H2O2 inh
COc1ccccc1N1CCN(c2ccc([N+](=O)[O-])cc2Cl)CC1	3	3	-21	5	13	6
Nc1ccccc1-c1nnc(-c2ccccc2N)n1N	-9	2	-5	4	-3	-1
CN(Cc1ccccc1)C(=S)NC(=O)C1CCCCC1	-5	7	-8	1	-5	-18
Cn1ccnc1SCC(=O)Nc1cc(F)ccc1F	.	-6	18	1	3	-9
O=c1c(-c2n[nH]c(=S)n2-c2ccccc2)cccn1Cc1cccc(Cl)c1	-4	-4	6	-2	14	93*
CCC(=O)Nc1cccc(-c2cnc3ccccc3n2)c1	5	-11	-3	2	-38	88*
COc1cc(/C=N/N2CCN(c3ccccc3)CC2)cc(OC)c1OC(C)=O	.	1	-2	6	5	97*
CCN(c1ccccc1)S(=O)(=O)c1cccc(C(=O)NCc2ccccn2)c1	.	19	.	2	-2	.
COc1ccc(NC(=O)CSCC(=O)Nc2ccccc2N2CCCCC2)cc1	.	1	.	0	9	.
NS(=O)(=O)c1cccc(NC(=O)CSc2nnc(NC3CC3)s2)c1	.	.	.	2	.	.
COc1ccc(S(=O)(=O)Nc2ccc(S(=O)(=O)N3CCCC3)cc2)cc1	0	3	21	4	6	-2
O=C(CN1CCN(c2ccccc2)CC1)Nc1ccccc1Cl	9	11	-15	1	26	98*
CC(/C=C1\SC(=O)N(CCCC(=O)O)C1=O)=C\c1ccccc1	-3	.	0	2	-12	97*
O=C(c1ccc(F)cc1F)N1CCCc2ccccc21	.	.	5	-2	.	-2
O=c1c2ccccc2c(/C=N/NS(=O)(=O)c2ccccc2)c(O)n1-c1ccccn1	-2	-6	10	-1	16	98*
CC(=O)c1c(C(C)=O)c(C)n(C(c2ccccc2)c2ccccc2)c1C	-1	3	12	-2	10	-12
COC(=O)CC1C(=O)NCCN1C(=O)CSc1nc2ccccc2s1 (stereo unspecified)	-8	16	-3	-4	1	99*
COc1ccc(CCC(=O)Nc2sccc2C#N)cc1	-11	2	14	.	2	-9
Cc1oc(-c2ccc(Cl)cc2)nc1CS(=O)CC(=O)NCCCN1CCN(Cc2ccccc2)CC1 (stereo unspecified)	.	1	.	-2	17	?
CC1C2NC(=O)N(Cc3ccccc3)C1(C)Oc1ccccc12 (stereo unspecified)	-6	1	1	-1	9	-4
O=C(/C=C/c1ccccc1)CC(=O)c1ccccc1O	-10	-3	13	2	-1	2
Cc1csc(N=Nc2ccc(N(C)C)cc2)[n+]1[O-]	.	.	.	-19	.	.
COCCNC(=O)CS(=O)Cc1nc(-c2ccc(Cl)cc2)oc1C (stereo unspecified)	-5	0	-6	-1	8	.
S=c1[nH]nc(-c2ccc(Br)cc2)n1Cc1ccco1	1	-7	7	1	-5	88*
Cc1cc(N2CCOCC2)nc(-c2ccc([N+](=O)[O-])cc2)n1	-6	-9	5	-2	10	100*
O=C1CC(NS(=O)(=O)c2cc(F)ccc2F)CN1c1cccc(F)c1 (stereo unspecified)	.	8	.	3	-5	-5
O=C(c1ccc(Cl)cc1)c1ccccc1C(=O)N1CCOCC1	0	-3	7	-1	7	-7
